In assay [1] the target is T1, LRRK2 mutant t-G2019S (aa 970–2527) (Homo sapiens, UniProt Q5S007, G2019S). In kind it is biochemical. The conditions noted are these: for KA (ATP): t-G2019S.
Assay [2] addresses T2, truncated wild-type LRRK2 (aa 970–2527) (Homo sapiens, UniProt Q5S007). In kind it is biochemical. The conditions noted are these: for KA (ATP): t-WT.
Assay [3] addresses T2, truncated wild-type LRRK2 (aa 970–2527). Put plainly: TR-FRET assay of PLK-peptide phosphorylation. The format is biochemical. Put shortly:
(§1)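 Baculovirus-expressed truncated LRRK2 (aa 970–2527). ATP varied at several fixed PLK-peptide levels. Started with 4 nM enzyme; duplicate wells, RT, 4 h. Stopped with 10 mM EDTA; 2 nM Eu-anti-phospho-PLK added for 2 h; TR-FRET read. Initial velocities fitted by nonlinear least squares to two-substrate rate equations.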
(In general: TR-FRET usually uses a lanthanide donor and a delayed reading to cut background.)

Assay [4] addresses T1, LRRK2 mutant t-G2019S (aa 970–2527). Put plainly: TR-FRET assay of PLK-peptide phosphorylation, initial velocity and inhibition. In kind it is biochemical. Put shortly: as §1
The test system of a further assay is truncated LRRK2 proteins. Briefly: Effect of GTP or GDP on kinase activity. The conditions noted are these: in vitro. In kind it is biochemical, human.
The test system of assay [5] is t-wt LRRK2 (GTPase activity). Briefly: Radiometric TLC assay of LRRK2-catalyzed GTP hydrolysis. In kind it is biochemical, human. Conditions: pH 7.4, room temperature, Michaelis-Menten fit. Put shortly:
(§2)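 Baculovirus-expressed truncated LRRK2 (aa 970–2527), wild-type or G2019S. Run in triplicate, 20 min at room temperature, quenched with 20 mM EDTA. GDP resolved by PEI-cellulose TLC (0.5 M KH2PO4, pH 3.4) and scintillation-counted. Initial velocities versus [GTP] fitted to Michaelis-Menten.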

Assay [6] relates to mutant t-G2019S (GTPase activity). The description is as above. In kind it is biochemical, human. Put shortly: as §2
The next assay concerns the target t-wt LRRK2 (Homo sapiens, UniProt Q5S007). In kind it is biochemical. The conditions noted are these: t-wt LRRK2 treated with NEM.
Assay [7] has as its target Truncated LRRK2 mutant G2019S (aa 970–2527) (human) (UniProt Q5S007). Put plainly: enzyme inhibition kinetics.
In assay [8] the target is Truncated wild-type LRRK2 (aa 970–2527) (human, UniProt Q5S007 970-2527). Briefly: enzyme inhibition kinetics.

Read-outs that look alike come from different tables or passages of the source. Non-standard residues stand in square brackets, D forms with d. No end group written: not given here. pT = C[C@@H](OP(=O)(O)O)[C@H](N)C(=O)O A value given as a limit tells only on which side of the number the result lay.

T1 sequence (Q5S007 970-2527 G2019S): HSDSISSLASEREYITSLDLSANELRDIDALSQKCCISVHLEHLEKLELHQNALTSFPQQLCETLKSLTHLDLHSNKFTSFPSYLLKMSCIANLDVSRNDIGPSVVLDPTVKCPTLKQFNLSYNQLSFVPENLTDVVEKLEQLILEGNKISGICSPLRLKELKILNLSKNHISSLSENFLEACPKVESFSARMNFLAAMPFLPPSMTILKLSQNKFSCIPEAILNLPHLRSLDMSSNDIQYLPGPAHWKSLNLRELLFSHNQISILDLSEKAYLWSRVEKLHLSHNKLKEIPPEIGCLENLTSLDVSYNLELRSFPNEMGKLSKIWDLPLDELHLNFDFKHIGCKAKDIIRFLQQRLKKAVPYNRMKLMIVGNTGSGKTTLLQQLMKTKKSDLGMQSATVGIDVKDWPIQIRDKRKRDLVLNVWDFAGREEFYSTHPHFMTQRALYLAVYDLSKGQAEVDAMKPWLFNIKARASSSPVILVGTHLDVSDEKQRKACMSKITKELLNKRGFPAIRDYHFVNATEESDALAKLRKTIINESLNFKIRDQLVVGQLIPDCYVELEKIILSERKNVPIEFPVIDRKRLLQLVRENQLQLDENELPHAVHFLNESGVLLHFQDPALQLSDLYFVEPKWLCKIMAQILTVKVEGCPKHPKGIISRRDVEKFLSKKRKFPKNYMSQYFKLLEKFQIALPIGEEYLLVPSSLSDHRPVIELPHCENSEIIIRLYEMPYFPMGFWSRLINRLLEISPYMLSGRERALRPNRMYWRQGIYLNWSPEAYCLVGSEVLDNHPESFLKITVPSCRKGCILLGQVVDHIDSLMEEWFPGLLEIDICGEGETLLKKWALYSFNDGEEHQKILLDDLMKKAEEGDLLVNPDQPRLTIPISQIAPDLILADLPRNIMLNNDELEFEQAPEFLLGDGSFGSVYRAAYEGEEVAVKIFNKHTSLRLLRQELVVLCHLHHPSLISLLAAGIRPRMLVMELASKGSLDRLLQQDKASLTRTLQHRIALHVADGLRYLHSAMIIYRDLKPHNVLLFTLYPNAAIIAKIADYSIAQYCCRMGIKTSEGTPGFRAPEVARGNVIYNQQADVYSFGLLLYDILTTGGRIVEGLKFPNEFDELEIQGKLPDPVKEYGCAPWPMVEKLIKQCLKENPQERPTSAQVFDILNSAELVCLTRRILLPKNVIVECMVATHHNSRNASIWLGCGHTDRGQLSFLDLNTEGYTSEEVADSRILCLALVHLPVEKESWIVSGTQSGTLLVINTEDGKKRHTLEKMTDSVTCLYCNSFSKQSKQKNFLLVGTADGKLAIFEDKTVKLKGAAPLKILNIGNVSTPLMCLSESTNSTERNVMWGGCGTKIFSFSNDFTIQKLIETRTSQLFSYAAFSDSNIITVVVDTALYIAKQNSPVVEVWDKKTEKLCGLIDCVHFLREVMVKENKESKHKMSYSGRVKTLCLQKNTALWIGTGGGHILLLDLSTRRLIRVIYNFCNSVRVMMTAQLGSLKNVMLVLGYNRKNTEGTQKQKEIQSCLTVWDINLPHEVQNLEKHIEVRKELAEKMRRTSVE
Sequence of Truncated LRRK2 mutant G2019S (aa 970–2527) (human) (Q5S007 970-2527 G2019S): as above
T2 sequence (Q5S007 970-2527): as the sequence (Q5S007 970-2527 G2019S) above, with S1050G counted along it
Sequence of t-wt LRRK2 (Q5S007 970-2527): as the sequence (Q5S007 970-2527 G2019S) above, with S1050G counted along it
Sequence of Truncated wild-type LRRK2 (aa 970–2527) (Q5S007 970-2527): as the sequence (Q5S007 970-2527 G2019S) above, with S1050G counted along it

For the molecule `Nc1ncnc2c1ncn2[C@@H]1O[C@H](COP(=O)(O)OP(=O)(O)O)[C@@H](O)[C@H]1O` [ADP], the inhibition mechanism entry in assay [1] (LRRKtide phosphorylation, variable substrate LRRKtide) is given as “noncompetitive”.

On to `Nc1ncnc2c1ncn2[C@@H]1O[C@H](COP(=O)(O)OP(=O)(O)OP(=O)(O)O)[C@@H](O)[C@H]1O` [ATP], for which the “KA (ATP)” value in [2] (phosphoryl acceptor LRRKtide) was 69 ± 6.6 µM; in [2] (phosphoryl acceptor LRRKtide^S), 77 ± 19 µM; in assay [1] (phosphoryl acceptor LRRKtide) it was 101 ± 16 µM; in assay [1] (phosphoryl acceptor LRRKtide^S), 161 ± 38 µM; in [3] (t-WT, phosphoryl acceptor PLK-peptide) it was 7.1 ± 0.7 µM; in assay [4] (phosphoryl acceptor PLK-peptide) it was 10 ± 3.9 µM.

On to `Nc1nc2c(ncn2[C@@H]2O[C@H](COP(=O)(O)OP(=O)(O)O)[C@@H](O)[C@H]2O)c(=O)[nH]1` [GDP], for which the “effect on kinase activity” value in the assay on truncated LRRK2 proteins is “unable to detect any effect”.

`Nc1nc2c(ncn2[C@@H]2O[C@H](COP(=O)(O)OP(=O)(O)OP(=O)(O)O)[C@@H](O)[C@H]2O)c(=O)[nH]1` [GTP]: the KGTP is 0.7 ± 0.1 mM in assay [5] and 0.4 ± 0.1 mM in assay [6] (t-G2019S, pH 7.4, room temperature, Michaelis-Menten fit). For the same molecule, the “kcat (GTP hydrolysis)” value was found to be 0.04 ± 0.004 s⁻¹ in [5] (triplicate) and 0.03 ± 0.002 s⁻¹ in [6] (t-G2019S, pH 7.4, room temperature, Michaelis-Menten fit, triplicate). Besides, in assay [6] (t-G2019S versus t-wt), the “decrease of GTPase activity by the mutation” value is on record as 20%. Besides, the “effect on kinase activity” value in the assay with truncated LRRK2 proteins was “unable to detect any effect”.

Regarding `CCN1C(=O)C=CC1=O` [NEM, N-ethylmaleimide], the “inhibition of LRRK2, dose-response” value at t-wt LRRK2 is reported as “complete inhibition at high NEM concentration”.

Turning to LRRKtide^A (peptide), in assay [7], the Ki,e (variable substrate ATP, noncompetitive; LRRKtide^S phosphorylation) came out at 800 µM; the Ki,e (variable substrate ATP, noncompetitive; PLK-peptide phosphorylation) is 800 µM; the Ki,ea (variable substrate ATP, noncompetitive; LRRKtide^S phosphorylation) was found to be 500 µM; the Ki,ea (variable substrate ATP, noncompetitive; PLK-peptide phosphorylation) came out at 500 µM. In assay [7], this molecule gave a Ki,ea (variable substrate LRRKtide^S, competitive) of 500 µM and a Ki,ea (variable substrate PLK-peptide, competitive) of 500 µM.

Consider RLGRDKYKTLRQIRQ [LRRKtide], for which the Kb in assay [2] amounted to 87 ± 11 µM; in assay [1], 79 ± 11 µM.

Take “RRRSLLE (Only the motif RRRSLLE is printed; The Ser is the phosphoaccept) [PLK-peptide]”: the Kb was 0.43 ± 0.05 µM in assay [3] (read-out: KB (phosphoryl acceptor), t-WT, TR-FRET, averaged from two independent experiments) and 0.5 ± 0.2 µM in assay [4] (read-out: KB (phosphoryl acceptor), TR-FRET, averaged from two independent experiments).

For RRRSLLE [PLK-peptide], the “tighter binding relative to LRRKtide” value in assay [3] (from differences in Km values) is greater than 200 fold. For the same molecule, the α in [3] (t-WT, TR-FRET, interaction factor (eq 3)) is reported as 0.5 ± 0.1; in assay [4] (TR-FRET, interaction factor (eq 3)), 0.6 ± 0.3.

Regarding RLGRDKYK[pT]LRQIRQ (not fully specified; printed as RLGRDKYK(PO4)TLRQIRQ) [PO4-LRRKtide], the binding result in assay [8] is “binds”.

Values taken from publication PMC3205922 (Biochemistry, 2011).
